Assay results from ChEMBL document CHEMBL1275441, “Effect of impaired renal function on the pharmacokinetics of tomopenem (RO4908463/CS-023), a novel carbapenem” (Antimicrob Agents Chemother, 2008).

Tests used:
[1] = Cmax in human with creatinine clearance of => 80 ml/min at 1500 mg, iv administered as single dose measured after 60 mins; assay type: ADME, organism-based; parameters: dose 1500 mg, route intravenous; details: in vivo
Procedure, shortened: (§1)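 Single 1,500 mg i.v. infusion over 60 min, eight subjects per renal-function group (creatinine clearance by Cockcroft-Gault at screening). Blood was sampled predose and at 1–48 h, and the plasma was stabilized 1:1 with 0.5 M MOPS pH 6.0, kept from light and frozen at −70°C. Parent and metabolite were measured by a validated bioanalytical method. Noncompartmental analysis: t1/2 = ln2/λz from ≥3 terminal points, Cmax/Tmax from raw data, ratio = AUC∞ metabolite/parent.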

[2] = Dose normalized excretion in human with creatinine clearance of 30-49 ml/min at 1500 mg, iv administered as single dose after 24 hrs; assay type: ADME, organism-based; details: in vivo, read-out: Activity
Procedure, shortened: (§2)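 After a single 1,500 mg i.v. infusion over 60 min, urine was collected 0–6, 6–12 and 12–24 h post-dose, with volume and pH recorded. Aliquots were mixed 1:1 with 0.5 M MOPS, protected from light and frozen at −70°C. Parent and metabolite were assayed by a validated method. CLR = Ae24/plasma AUC24. n = 8 per group, mean ± SD.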

[3] = Renal clearance in human with creatinine clearance of => 80 ml/min at 1500 mg, iv administered as single dose after 24 hrs; assay type: ADME, organism-based, Kidney; details: in vivo, read-out: CL_renal (converted)
Procedure, shortened: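 Single 1,500 mg i.v. infusion over 60 min, with 8 subjects per renal-function group (CL_CR by Cockcroft-Gault at screening). Urine was collected at 0–6, 6–12 and 12–24 h, volume and pH recorded, and aliquots mixed 1:1 with 0.5 M MOPS. Samples were frozen at −70°C, protected from light, and assayed by a validated method. CL_R = A_e24/AUC₂₄.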

Homo sapiens [4] = assay: Drug metabolism in human with creatinine clearance of 30-49 ml/min assessed as RO4957463 AUC (infinity) at 1500 mg, iv administered as single dose measured after 60 mins; assay type: ADME, organism-based; parameters: dose 1500 mg, route intravenous, time infinity; details: in vivo, 1 h; procedure, shortened: as §1
[5] = Apparent half-life in human with creatinine clearance of 50-79 ml/min at 1500 mg, iv administered as single dose; assay type: ADME, organism-based; details: in vivo; procedure, shortened: as §1
Homo sapiens [6] = assay: Ratio of RO4957463 AUC (infinity) to compound AUC (infinity) in human with creatinine clearance of 30-49 ml/min at 1500 mg, iv administered as single dose measured after 60 mins; assay type: ADME, organism-based; details: in vivo, 1 h; procedure, shortened: as §1
Homo sapiens [7] = assay: Ratio of RO4957463 AUC (infinity) to compound AUC (infinity)) in human with creatinine clearance of =< 30 ml/min at 1500 mg, iv administered as single dose measured after 60 mins; assay type: ADME, organism-based; details: in vivo, 1 h; procedure, shortened: as §1
Homo sapiens [8] = assay: Drug excretion in human with creatinine clearance of 30-49 ml/min at 1500 mg, iv administered as single dose after 24 hrs; assay type: ADME, organism-based; details: in vivo; procedure, shortened: as §2
[9] = Apparent half-life in human with creatinine clearance of =< 30 ml/min at 1500 mg, iv administered as single dose; assay type: ADME, organism-based; details: in vivo; procedure, shortened: as §1
Homo sapiens [10] = assay: Ratio of RO4957463 AUC (infinity) to compound AUC (infinity) in human with creatinine clearance of 50-79 ml/min at 1500 mg, iv administered as single dose measured after 60 mins; assay type: ADME, organism-based; details: in vivo, 1 h; procedure, shortened: as §1
[11] = Volume of distribution at steady state in human with creatinine clearance of 30-49 ml/min at 1500 mg, iv administered as single dose measured after 60 mins; assay type: ADME, organism-based; details: in vivo, read-out: Vdss
Procedure, shortened: (§3)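 Eight subjects per CL_CR group (Cockcroft-Gault) received 1,500 mg i.v. over 60 min. Plasma was sampled predose and from 1 to 48 h, mixed with equal-volume 0.5 M MOPS pH 6.0, frozen at −70°C light-protected, and assayed by a validated method. Parameters were derived noncompartmentally from actual times, with T_max taken from raw data as a median and CL/V_ss as means ± SD.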

[12] = Volume of distribution in healthy human at 700 mg, iv administered as single dose; assay type: ADME, organism-based; details: in vivo
[13] = Tmax in human with creatinine clearance of =< 30 ml/min at 1500 mg, iv administered as single dose; assay type: ADME, organism-based; details: in vivo; procedure, shortened: as §3
[14] = Renal clearance in human with creatinine clearance of 30-49 ml/min at 1500 mg, iv administered as single dose after 24 hrs; assay type: ADME, organism-based, Kidney; details: in vivo, read-out: CL_renal (converted); procedure, shortened: as §2
Homo sapiens [15] = assay: Drug metabolism in human with creatinine clearance of =< 30 ml/min assessed as RO4957463 AUC (infinity) at 1500 mg, iv administered as single dose measured after 60 mins; assay type: ADME, organism-based; parameters: dose 1500 mg, time infinity, route intravenous; details: in vivo, 1 h; procedure, shortened: as §1
[16] = Dose normalized excretion in human with creatinine clearance of 50-79 ml/min at 1500 mg, iv administered as single dose after 24 hrs; assay type: ADME, organism-based; details: in vivo, read-out: Activity; procedure, shortened: as §2
Homo sapiens [17] = assay: Drug metabolism in human with creatinine clearance of =< 30 ml/min assessed as RO4957463 Tmax at 1500 mg, iv administered as single dose; assay type: ADME, organism-based; details: in vivo; procedure, shortened: as §1
[18] = Volume of distribution at steady state in human with creatinine clearance of 50-79 ml/min at 1500 mg, iv administered as single dose measured after 60 mins; assay type: ADME, organism-based; details: in vivo, read-out: Vdss; procedure, shortened: as §3
Homo sapiens [19] = assay: Drug metabolism in human with creatinine clearance of => 80 ml/min assessed as RO4957463 Cmax at 1500 mg, iv administered as single dose measured after 60 mins; assay type: ADME, organism-based; parameters: dose 1500 mg, route intravenous; details: in vivo, 1 h; procedure, shortened: as §1
Homo sapiens [20] = assay: Drug metabolism in human with creatinine clearance of =< 30 ml/min assessed as RO4957463 Cmax at 1500 mg, iv administered as single dose measured after 60 mins; assay type: ADME, organism-based; parameters: dose 1500 mg, route intravenous; details: in vivo, 1 h; procedure, shortened: as §1
Homo sapiens [21] = assay: Drug metabolism in human with creatinine clearance of 30-49 ml/min assessed as RO4957463 apparent half life at 1500 mg, iv administered as single dose; assay type: ADME, organism-based; details: in vivo; procedure, shortened: as §1
[22] = Cmax in human with creatinine clearance of 30-49 ml/min at 1500 mg, iv administered as single dose measured after 60 mins; assay type: ADME, organism-based; parameters: dose 1500 mg, route intravenous; details: in vivo; procedure, shortened: as §1
[23] = Apparent half-life in human with creatinine clearance of 30-49 ml/min at 1500 mg, iv administered as single dose; assay type: ADME, organism-based; details: in vivo; procedure, shortened: as §1
Homo sapiens [24] = assay: Drug metabolism in human with creatinine clearance of =< 30 ml/min assessed as RO4957463 apparent half life at 1500 mg, iv administered as single dose; assay type: ADME, organism-based; details: in vivo; procedure, shortened: as §1
Homo sapiens [25] = assay: Drug metabolism in human with creatinine clearance of => 80 ml/min assessed as RO4957463 apparent half life at 1500 mg, iv administered as single dose; assay type: ADME, organism-based; details: in vivo; procedure, shortened: as §1
Homo sapiens [26] = assay: Drug metabolism in human with creatinine clearance of 50-79 ml/min assessed as RO4957463 AUC (infinity) at 1500 mg, iv administered as single dose measured after 60 mins; assay type: ADME, organism-based; parameters: dose 1500 mg, time infinity, route intravenous; details: in vivo, 1 h; procedure, shortened: as §1

For `C[C@@H](O)[C@H]1C(=O)N2C(C(=O)O)=C(S[C@H]3C[C@@H](C(=O)N4CC[C@H](NC(=O)CNC(=N)N)C4)N(C)C3)[C@H](C)[C@H]12` [TOMOPENEM], the Cmax [1] was 81.4 µg/mL, the dose excreted at 24 h [2] was 62.6% and the CL renal at 24 h [3] was 77.2 mL/min. The AUC (Homo sapiens [4]) was 115 µg·h/mL, the half-life [5] was 3 h and the Ratio (Homo sapiens [6]) was 0.21. It also gave a Ratio (Homo sapiens [7]) of 0.49, an Activity (Homo sapiens [8]) of 939 mg and a half-life [9] of 7.94 h. The Ratio (Homo sapiens [10]) was 0.12, the Vd [11] was 17.2 L and the Vd [12] was 17 L. For the same compound, the Tmax [13] was 1.02 h, the CL renal at 24 h [14] was 33 mL/min and the AUC (Homo sapiens [15]) was 490 µg·h/mL. It also gave a dose excreted at 24 h [16] of 72.6%, a Tmax (Homo sapiens [17]) of 13.5 h and a Vd [18] of 16.2 L. It also gave a Cmax (Homo sapiens [19]) of 3.51 µg/mL, a Cmax (Homo sapiens [20]) of 9.63 µg/mL and a t1/2 (Homo sapiens [21]) of 8.32 h. It also gave a Cmax [22] of 100 µg/mL, a half-life [23] of 4.59 h and a t1/2 (Homo sapiens [24]) of 25.3 h. The t1/2 (Homo sapiens [25]) was 2.98 h and the AUC (Homo sapiens [26]) was 37.3 µg·h/mL.
